The record followed here is ChEMBL document CHEMBL3286242, “Design, synthesis and biological evaluation of arylcinnamide hybrid derivatives as novel anticancer agents” (Eur J Med Chem, 2014).

One test relates to LoVo. Kind of test: Cytotoxicity against human LoVo cells assessed as growth inhibition after 72 hrs by MTT assay. The class given is functional, cell-based.
Test [1] can be described thus: Cytotoxicity against human CEM/VBL100 cells assessed as growth inhibition after 72 hrs by MTT assay. The class given is functional, cell-based. To be noted: CEM/VBL100, 72 h.
A further test relates to CCRF-CEM. Nature of the test: Resistance ratio of IC50 for human CEM/VBL100 cells to IC50 for human CEM cells. The class given is functional. The gist of the method:
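Ratio of IC50 in resistant line to IC50 in parental line (CEMVbl-100/CEM; LoVoDoxo/LoVo), each IC50 from 72 h MTT dose–response curves, ≥3 independent experiments.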

The test system of test [2] is HeLa. Nature of the test: Induction of apoptosis in human HeLa cells assessed as increase in Bax protein expression at 1 to 2.5 uM after 24 to 48 hrs by Western blotting analysis. The class given is functional, cell-based.
The next test has as its target Tubulin (Homo sapiens) (UniProt P68371+Q9H4B7+P0DPH7+P68366+Q13509+Q71U36+P04350+Q3ZCM7+P07437+P68363+Q9BQE3+Q6PEY2+Q13885+Q9BVA1+Q9BUF5). Kind of test: Inhibition of tubulin polymerization in human HeLa cells assessed as microtubule disruption at 2.5 to 5 uM after 24 hrs by immunofluorescence microscopy relative to untreated control. The class given is cell-based. The gist of the method: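 HeLa cells exposed 24 h to 2.5 or 5.0 μM versus untreated; fixed in cold 4% formaldehyde 15 min, stained with anti-β-tubulin monoclonal (1:1000) and Alexa secondary (1:2000), DAPI counterstain; imaged by confocal microscopy at 20×.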

Test [3] concerns HeLa. Kind of test: Cell cycle arrest in human HeLa cells assessed as accumulation at G2/M phase after 24 hrs by propidium iodide staining-based flow cytometry. The class given is functional. The gist of the method: (§1)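 HeLa cells in exponential growth (2.5 × 10^5) treated 24 h at various concentrations; ethanol-fixed (70%, ice-cold), lysed with RNase A/0.1% Triton X-100, PI-stained; DNA content by flow cytometry, phase percentages from DNA histograms.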
In general terms: Flow cytometry measures light scatter and fluorescence of single cells or particles in a stream.

Test [4] relates to HeLa. Nature of the test: Cell cycle arrest in human HeLa cells assessed as reduction in S phase after 24 hrs by propidium iodide staining-based flow cytometry. The class given is functional. The essentials:
as §1

For test [5], the system named is HeLa. Nature of the test: Induction of apoptosis in human HeLa cells assessed as cell viability at 2.5 uM after 48 hrs by MTT assay in presence of dithiothreitol. The class given is functional, cell-based. The gist of the method:
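HeLa cells exposed to 2.5 μM compound for 48 h with scavengers (NAC 100 μM, GSH 1 mM or DTT 1 mM, among others); viability by MTT; means ± SEM of four independent experiments, Student's t-test.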

For test [6], the system named is HeLa. Nature of the test: Induction of apoptosis in human HeLa cells assessed as reduction in Bcl-2 protein expression at 1 to 2.5 uM by Western blotting analysis. The class given is functional, cell-based. To be noted: TDE = time-dependent effect. The gist of the method: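 HeLa cells treated at indicated concentrations and times; washed in cold PBS, lysed 30 min at 0 °C, cleared at 15 000 × g; 20 μg protein resolved on 7.5–15% gradient SDS-PAGE, blotted to PVDF, primary antibodies 2 h room temperature, peroxidase secondary 60 min, ECL detection; β-actin reprobe for loading.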

Test [7] relates to HeLa. Kind of test: Induction of apoptosis in human HeLa cells assessed as mitochondrial depolarization at 1 to 5 uM after 12 hrs by JC-1 staining-based flow cytometry. The class given is functional, cell-based.

Each structure is given as a SMILES string. Activity calls are given as the source filed them. The calls are words filed in the database; no cut-off is given here.

As for `C=C(Br)C(=O)Nc1ccc(/C=C/C(=O)Nc2cc(OC)c(OC)c(OC)c2)cc1`, the figures for the IC50 (in the test on LoVo; in [1]) were 2.1 µM and 0.015 µM, respectively. Also, the “Ratio IC50” value with CCRF-CEM came out at 0.6. The outcome in the test with HeLa [2] and in the test with HeLa [5] was inactive. The inhibition entry at Tubulin (Homo sapiens) is “inactive”. Moreover, the Activity entry in the test with HeLa [3] was “Dose-dependent effect”; in the test with HeLa [6] it was “tde”. Further, the result in the test on HeLa [4] and in the test on HeLa [7] was Active.
